In ChEMBL document CHEMBL3804764, “Synthesis and biological characterization of 3-(imidazol-1-ylmethyl)piperidine sulfonamides as aromatase inhibitors” (Bioorg Med Chem Lett, 2016):
pIC50: −log10 of the molar value.

What follows are molecules tested against T1, Aromatase (Homo sapiens, UniProt P11511) (assay: Inhibition of recombinant human aromatase using 7-methoxy-4-trifluoromethyl coumarin as substrate measured at […] conditions by fluorescence analysis).
T1 sequence (P11511 whole entry): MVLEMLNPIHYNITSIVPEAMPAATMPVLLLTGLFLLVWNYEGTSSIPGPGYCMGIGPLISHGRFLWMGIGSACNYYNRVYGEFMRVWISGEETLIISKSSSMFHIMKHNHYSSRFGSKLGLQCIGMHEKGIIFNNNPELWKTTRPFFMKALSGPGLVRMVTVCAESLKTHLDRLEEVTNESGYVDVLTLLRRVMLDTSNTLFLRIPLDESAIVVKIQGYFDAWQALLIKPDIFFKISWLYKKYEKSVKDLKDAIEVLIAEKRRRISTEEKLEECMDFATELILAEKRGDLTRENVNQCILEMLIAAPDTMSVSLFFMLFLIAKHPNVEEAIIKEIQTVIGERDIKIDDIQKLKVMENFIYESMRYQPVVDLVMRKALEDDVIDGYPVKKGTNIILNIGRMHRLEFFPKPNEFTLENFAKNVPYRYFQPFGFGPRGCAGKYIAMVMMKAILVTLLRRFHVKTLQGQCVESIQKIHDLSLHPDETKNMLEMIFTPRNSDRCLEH
Method in brief: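 Semiautomated high-throughput fluorometric screen with recombinant human aromatase and 7-methoxy-4-trifluoromethyl coumarin (MFC) substrate. Inhibition read as reduced fluorescence from MFC conversion. Blank values subtracted from sample wells to give net signal. Activity normalized to no-inhibitor wells. Duplicate assays. Racemic compounds tested.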

Structure (SMILES) | pIC50
COc1cc([N+](=O)[O-])ccc1S(=O)(=O)N1CCCC(Cn2ccnc2)C1 (configuration not stated) | 6.89
O=S(=O)(c1ccc(F)cc1)N1CCCC(Cn2ccnc2)C1 (configuration not stated) | 7.29
COc1c(C)cc(S(=O)(=O)N2CCCC(Cn3ccnc3)C2)cc1C (configuration not stated) | 7.68
O=S(=O)(c1ccc(OC2CCCC2)cc1)N1CCCC(Cn2ccnc2)C1 (configuration not stated) | 7.85
COc1ccc(S(=O)(=O)N2CCCC(Cn3ccnc3)C2)cc1F (configuration not stated) | 7.85
N#Cc1ccc(S(=O)(=O)N2CCCC(Cn3ccnc3)C2)cc1 (configuration not stated) | 7.44
Cc1cc(S(=O)(=O)N2CCCC(Cn3ccnc3)C2)ccc1F (configuration not stated) | 7.62
O=[N+]([O-])c1cccc(Cl)c1Oc1cccc(S(=O)(=O)N2CCCC(Cn3ccnc3)C2)c1 (configuration not stated) | 8.05
COc1ccc(S(=O)(=O)N2CCCC(Cn3ccnc3)C2)cc1OC (configuration not stated) | 7.38
CS(=O)(=O)c1ccc(S(=O)(=O)N2CCCC(Cn3ccnc3)C2)cc1 (configuration not stated) | 7.32
O=S(=O)(c1ccc(F)c(Cl)c1)N1CCCC(Cn2ccnc2)C1 (configuration not stated) | 7.85
COc1ccc(S(=O)(=O)N2CCCC(Cn3ccnc3)C2)c(C)c1C (configuration not stated) | 7.23
O=S(=O)(c1cccc2nsnc12)N1CCCC(Cn2ccnc2)C1 (configuration not stated) | 7.27
O=C(O)c1cc(S(=O)(=O)N2CCCC(Cn3ccnc3)C2)ccc1O (configuration not stated) | 6.47

More lines, in order of rising pIC50, values ahead:

pIC50 | Structure (SMILES)
6.88 | COc1ccc(S(=O)(=O)N2CCCC(Cn3ccnc3)C2)c(OC)c1 (configuration not stated)
7.10 | N#Cc1ccc(S(=O)(=O)N2CCCC(Cn3ccnc3)C2)c(Cl)c1 (configuration not stated)
7.28 | COC(=O)c1ccccc1S(=O)(=O)N1CCCC(Cn2ccnc2)C1 (configuration not stated)
7.32 | Cc1cc(F)ccc1S(=O)(=O)N1CCCC(Cn2ccnc2)C1 (configuration not stated)
7.34 | O=S(=O)(c1ccc(F)c(F)c1F)N1CCCC(Cn2ccnc2)C1 (configuration not stated)
7.35 | COc1c(C)cc(S(=O)(=O)N2CCCC(Cn3ccnc3)C2)c(C)c1C (configuration not stated)
7.37 | O=S(=O)(c1ccc(F)c(F)c1)N1CCCC(Cn2ccnc2)C1 (configuration not stated)
7.66 | O=S(=O)(c1ccc(OC2CCCC2)c(F)c1)N1CCCC(Cn2ccnc2)C1 (configuration not stated)
7.80 | O=[N+]([O-])c1ccc(S(=O)(=O)N2CCCC(Cn3ccnc3)C2)cc1C(F)(F)F (configuration not stated)
7.89 | O=S(=O)(c1ccc2c(c1)OCCO2)N1CCCC(Cn2ccnc2)C1 (configuration not stated)
8.05 | COc1ccc(S(=O)(=O)N2CCCC(Cn3ccnc3)C2)cc1C(C)(C)C (configuration not stated)
8.15 | O=S(=O)(c1ccc2nsnc2c1)N1CCCC(Cn2ccnc2)C1 (configuration not stated)
8.22 | COc1ccc(S(=O)(=O)N2CCCC(Cn3ccnc3)C2)cc1Br (configuration not stated)
